# Experimental data collected from several papers.
# Each line is one published result; the experiments were not run side by side.
# PADI3: Protein-arginine deiminase type-3 (PADI3, Homo sapiens, UniProt Q9ULW8)
# Genome polyprotein protease: Genome polyprotein, protease (Hepatitis C virus genotype 1b, UniProt Q9WMX2)
# AMY2: Pancreatic alpha-amylase (AMY2, Sus scrofa, UniProt P00690)
# GAK: Cyclin-G-associated kinase (GAK, Homo sapiens, UniProt O14976)
# Maoa: Amine oxidase [flavin-containing] A (Maoa, Rattus norvegicus, UniProt P21396)
# RIPK1: Receptor-interacting serine/threonine-protein kinase 1 (RIPK1, Homo sapiens, UniProt Q13546)
# KRAS G12C: GTPase KRas (KRAS, Homo sapiens, UniProt P01116, G12C)
Structure (SMILES),target,test,setting,quantity,value
N=C(CF)NCCC[C@H](NC(=O)c1ccc(-c2ccccc2)cc1)c1nn[nH]n1,PADI3,"enzyme activity, inhibitor",,kinact/KI,5.08 M⁻¹ s⁻¹
O=C1OC[C@H]2OC(O)[C@H](O)[C@@H](O)[C@@H]2OC(=O)c2cc(O)c(O)c(O)c2-c2c(O)c(O)c3oc(=O)c4c(c(O)c(O)c5oc(=O)c2c3c54)-c2c1cc(O)c(O)c2O (mixture of isomers),Genome polyprotein protease,"enzyme activity, inhibitor, fluorescence",,IC90,~1000 nM
CN(O)N=Nc1ccc(S(=O)(=O)Nc2nccs2)cc1,AMY2,"enzyme activity, inhibitor",120 µg/mL,inhibition,42.1%
COc1ccc(Nc2ncnc3ccc(C(F)(F)F)cc23)cc1,GAK,"thermal stability, DSF",10 µM,ΔTm,0.3 °C
NCc1ccc(Br)cc1,Maoa,"enzyme activity, substrate",pH 7.5,Km,34 µM
Cc1cc(NS(=O)(=O)c2ccc(N=NN(C)O)cc2)no1,AMY2,"enzyme activity, inhibitor",20 µg/mL,inhibition,10.5%
FC(F)(F)c1ccc2nccc(Nc3ccc4c(c3)OCO4)c2c1,GAK,"thermal stability, DSF",10 µM,ΔTm,3.2 °C
Cn1c2c(c3ccc(Cl)c(Cl)c31)C(C#N)C1(CCNCC1)NC2=O (racemic),"Serine/threonine-protein kinase DCLK1 (DCLK1, Homo sapiens, UniProt O15075)","thermal stability, DSF",10 µM,ΔTm,0.9 °C
COc1cc(Nc2ncnc3ccc(C(F)(F)F)cc23)cc(OC)c1,GAK,"thermal stability, DSF",10 µM,ΔTm,0.7 °C
C[C@@H]1CN(c2ccc3ncc(-c4ccc5[nH]nc(C6CC6)c5c4)n3n2)C[C@H](C)O1,"Cyclin-dependent kinase 19 (CDK19, Homo sapiens, UniProt Q9BWU1)","binding, competition with immobilised ligand",50 nM,remaining binding,90%
Cc1ccc(N(O)N=Nc2ccc(S(=O)(=O)Nc3cc(C)on3)cc2)cc1,AMY2,"enzyme activity, inhibitor",60 µg/mL,inhibition,26.3%
FC(F)(F)c1cccc(Nc2ccnc3ccc(C(F)(F)F)cc23)c1,GAK,"thermal stability, DSF",10 µM,ΔTm,1.3 °C
CC(C)(C)n1nnc([C@H](CCCNC(=N)CF)NC(=O)c2ccc(-c3ccccc3)cc2)n1,PADI3,"enzyme activity, inhibitor",,kinact/KI,11.7 M⁻¹ s⁻¹
CC/C(=N\NC(=O)NCc1cccc(O)c1)c1ccc(O)c(C)c1O,"Fibroblast growth factor receptor 3 (FGFR3, Homo sapiens, UniProt P22607, K650E)","enzyme activity, inhibitor",0.1 µM,inhibition,1.3%
CCN(O)N=Nc1ccc(S(=O)(=O)Nc2cc(C)on2)cc1,AMY2,"enzyme activity, inhibitor",120 µg/mL,inhibition,42.1%
NC(=O)[C@H](CCCN=C(N)N)NC(=O)c1ccccc1,PADI3,"enzyme activity, substrate",,Km,13900 µM
COc1ccc(CN)cc1,Maoa,"enzyme activity, substrate",pH 7.5,Km,80 µM
Fc1cccc(Nc2ccnc3ccc(C(F)(F)F)cc23)c1,GAK,"thermal stability, DSF",10 µM,ΔTm,4.3 °C
CC(C)(C)n1nnc([C@H](CCCNC(=N)CF)NC(=O)c2ccccc2)n1,PADI3,"enzyme activity, inhibitor",,kinact/KI,8.67 M⁻¹ s⁻¹
CS(=O)(=O)c1ccc(Nc2ccnc3ccc(C(F)(F)F)cc23)cc1,GAK,"thermal stability, DSF",10 µM,ΔTm,0.2 °C
COc1cc(C=CC(=O)CC(c2ccc([N+](=O)[O-])cc2)n2ccnc2)ccc1O (stereo not drawn),AMY2,"enzyme activity, inhibitor, absorbance",2.5 µg/mL,inhibition,62.6%
CCCN(O)N=Nc1ccc(S(=O)(=O)Nc2cc(C)on2)cc1,AMY2,"enzyme activity, inhibitor",60 µg/mL,inhibition,21.1%
O=c1oc2c(O)c(O)cc3c(=O)oc4c(O)c(O)cc1c4c23,Genome polyprotein protease,"enzyme activity, inhibitor, fluorescence",,IC90,< 10000 nM
Cc1ccc(C(=O)Nc2ccc(CN3CCN(C)CC3)c(C(F)(F)F)c2)cc1C#Cc1cnc2cccnn12,RIPK1,"enzyme activity, inhibitor",23.5 nM,remaining activity,86%
C=CC(=O)Nc1cccc(-c2noc([C@@]3(C)CCCc4sc(N)c(C#N)c43)n2)c1,KRAS G12C,"cell-free assay, inhibitor",,kinact,0.000306 s⁻¹
COc1cc(Nc2ccnc3cc(C#N)ccc23)cc(OC)c1OC,GAK,"thermal stability, DSF",10 µM,ΔTm,5.3 °C
C[C@H]1O[C@H](O[C@H]2[C@H](O)[C@@H](O)[C@@H](O[C@H]3[C@H](O)[C@@H](O)C(O)O[C@@H]3CO)O[C@@H]2CO)[C@H](O)[C@@H](O)[C@@H]1N[C@H]1C=C(CO)[C@@H](O)[C@H](O)[C@H]1O (stereo partly drawn),AMY2,"enzyme activity, inhibitor",10 µg/mL,inhibition,23.1%
N=C(CF)NCCC[C@H](NC(=O)c1ccccc1)c1nn[nH]n1,PADI3,"enzyme activity, inhibitor",,kinact/KI,7.25 M⁻¹ s⁻¹
COc1cc(Nc2ccnc3ccccc23)cc(OC)c1OC,GAK,"thermal stability, DSF",10 µM,ΔTm,4.4 °C
CC(C)(C)n1nnc([C@H](CCCNC(=N)CCl)NC(=O)c2ccccc2C(=O)O)n1,PADI3,"enzyme activity, inhibitor",,kinact/KI,292 M⁻¹ s⁻¹
COc1cc(C=Cc2cc(-c3ccc(N(C)C)cc3)nc(O)n2)ccc1O,AMY2,"enzyme activity, inhibitor, absorbance",10 µg/mL,inhibition,82.6%
O=S(=O)(Nc1nccs1)c1ccc(N=NN(O)c2ccccc2)cc1,AMY2,"enzyme activity, inhibitor",60 µg/mL,inhibition,15.8%
FC(F)(F)Oc1cccc(-c2cnc3ccc(-c4ccncc4)nn23)c1,"Eukaryotic translation initiation factor 2-alpha kinase 3 (EIF2AK3, Homo sapiens, UniProt Q9NZJ5)","enzyme activity, inhibitor, radiometric",5 µM,activity vs control,67%
C=CC(=O)Nc1ccc(-c2noc([C@@]3(C)CCCc4sc(N)c(C#N)c43)n2)cc1,KRAS G12C,"cell-free assay, inhibitor",,kinact,0.000194 s⁻¹
CCCN(O)N=Nc1ccc(S(=O)(=O)Nc2nccs2)cc1,AMY2,"enzyme activity, inhibitor",240 µg/mL,inhibition,63.2%
CCCOc1ccc(OC)c(F)c1C(=O)c1ccc(C(=O)N[C@@H]2CNC[C@H]2NC(=O)c2ccc3[nH]ncc3c2)cc1,"Serine/threonine-protein kinase MRCK beta (CDC42BPB, Homo sapiens, UniProt Q9Y5S2)","enzyme activity, inhibitor",0.75 µM,remaining activity,7%
Nc1ncnc2occ(-c3ccc(NC(=O)Nc4cc(C(F)(F)F)ccc4F)cc3)c12,RIPK1,"cell-free assay, inhibitor",20 µM,remaining signal,0%
COc1cc(C=CC(=O)CC(c2ccc(N(C)C)cc2)n2ccnc2)ccc1O (stereo not drawn),AMY2,"enzyme activity, inhibitor, absorbance",2.5 µg/mL,inhibition,67.3%
N=C(CCl)NCCC[C@H](NC(=O)c1ccccc1)c1nn[nH]n1,PADI3,"enzyme activity, inhibitor",,kinact/KI,49.6 M⁻¹ s⁻¹
